Assay results collected from several papers.
Target: Serine/threonine-protein kinase TAO3 (TAOK3, Homo sapiens, UniProt Q9H2K8)
Residues used in one study (Q9H2K8 1-898): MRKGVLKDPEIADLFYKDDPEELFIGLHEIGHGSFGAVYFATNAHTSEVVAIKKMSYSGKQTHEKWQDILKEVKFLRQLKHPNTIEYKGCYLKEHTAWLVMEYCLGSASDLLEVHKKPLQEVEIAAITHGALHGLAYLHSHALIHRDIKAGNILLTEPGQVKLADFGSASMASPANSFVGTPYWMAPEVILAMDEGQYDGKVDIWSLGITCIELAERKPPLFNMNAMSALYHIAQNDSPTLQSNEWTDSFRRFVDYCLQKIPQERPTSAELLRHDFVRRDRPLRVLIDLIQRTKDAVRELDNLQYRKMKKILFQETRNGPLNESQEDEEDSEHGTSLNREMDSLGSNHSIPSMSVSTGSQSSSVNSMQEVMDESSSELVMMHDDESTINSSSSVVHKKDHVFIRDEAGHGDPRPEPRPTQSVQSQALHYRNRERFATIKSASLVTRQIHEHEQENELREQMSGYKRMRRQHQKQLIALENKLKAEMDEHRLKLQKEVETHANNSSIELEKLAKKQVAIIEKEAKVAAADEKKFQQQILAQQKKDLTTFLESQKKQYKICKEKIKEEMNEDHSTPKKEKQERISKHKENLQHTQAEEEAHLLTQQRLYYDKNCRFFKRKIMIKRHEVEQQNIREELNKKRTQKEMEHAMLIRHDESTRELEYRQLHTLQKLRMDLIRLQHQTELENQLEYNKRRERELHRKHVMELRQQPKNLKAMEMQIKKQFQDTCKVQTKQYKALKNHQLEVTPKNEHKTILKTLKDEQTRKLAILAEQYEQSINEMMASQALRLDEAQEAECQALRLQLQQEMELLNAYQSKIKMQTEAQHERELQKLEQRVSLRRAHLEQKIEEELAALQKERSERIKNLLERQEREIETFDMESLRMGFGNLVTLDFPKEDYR

| SMILES | test | setting | endpoint | value |
| --- | --- | --- | --- | --- |
| CC(C)(C)c1cc(C=C(C#N)C#N)cc(Br)c1O | enzyme activity, inhibitor | 0.5 µM | remaining activity | 122% |
| Cn1cncc1[C@](O)(COc1ccc(C#N)cc1-c1ccc(OC(F)(F)F)cc1)c1ccc(C#N)cc1 | cell-free assay, competition with immobilised ligand | 1 µM | remaining binding | 87% |
| O=c1[nH]c2ccccc2n1C1CCN(Cc2ccc(-c3[nH]c4cc5ncnc5cc4nc3-c3ccccc3)cc2)CC1 | cell-free assay | 0.5 µM | remaining signal | 111% |
| COc1ncccc1-c1cnn2ccc(N3CCN(C(=O)OC(C)C)CC3)nc12 | binding, competition with immobilised ligand | 1 µM | remaining binding | 75% |
| Nc1ncc(-c2nc(N3CCOCC3)nc(N3CCOCC3)n2)c(C(F)F)n1 | binding, competition with immobilised ligand | 10 µM | remaining binding | 70% |
| Cn1cc(-c2cccc(N3CCc4c(sc5c4CC(C)(C)C5)C3=O)c2CO)cc(Nc2ccncn2)c1=O | enzyme activity, inhibitor | 1 µM | inhibition | 1% |
| Cc1nn(C)cc1-c1nc2c(N3CCN(Cc4ccc(Cl)cc4)CC3)c(Cl)cnc2[nH]1 | binding, competition with immobilised ligand | 1 µM | remaining binding | 87% |
| Cn1cc(-c2cc(F)cc(N3CCn4c(cc5c4CCCC5)C3=O)c2CO)cc(Nc2ccc(N3CCN(C4COC4)CC3)cn2)c1=O | enzyme activity, inhibitor | 0.1 µM | inhibition | -6% |
| N#CC1(c2ccccn2)CCN(Cc2cc(C(=O)O)c(=O)n3ccccc23)CC1 | cell-free assay, competition with immobilised ligand | 1 µM | remaining binding | 78% |
